For orientation: pIC50 means −log10 of the IC50, conventionally taken in molar units. As usually defined, the pEC50 is the negative decadic logarithm of the EC50, by convention in mol/L.

For series [1], the target named is T1, Gamma-secretase (Homo sapiens) (UniProt Q96BI3+Q9NZ42+Q8WW43+P49768+Q92542+P49810). Kind of series: Modulation of gamma-secretase activity in human H4 cells expressing APP695 assessed as increase in amyloid beta38 production at 100 uM after 20 to 24 hrs by liquid phase electrochemiluminescence assay. In kind it is cell-based. The procedure, abridged: (§1)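 Aβ-lowering assay in H4 APPΔ9 cells. Secreted Aβ isoforms (Aβ38, Aβ40, Aβ42) were quantified by liquid phase electrochemiluminescence (LPECL). Dose-response testing was capped at 100 μM to avoid micelle formation by the amphiphilic acids. EC50 values were derived from the curves, and the response at 100 μM was reported where EC50 could not be determined.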

Series [2] addresses T1, Gamma-secretase (Homo sapiens). Kind of series: Modulation of gamma-secretase activity in human H4 cells expressing APP695 assessed as increase in amyloid beta40 production at 100 uM after 20 to 24 hrs by liquid phase electrochemiluminescence assay. In kind it is cell-based. The procedure, abridged: as §1
Series [3] has as its target Gamma-secretase. Kind of series: Modulation of gamma-secretase activity in human H4 cells expressing APP695 assessed as increase in amyloid beta42 production after 20 to 24 hrs by liquid phase electrochemiluminescence assay. The class given is cell-based. The procedure, abridged: as §1
Series [4] deals with H4. Kind of series: Cytotoxicity against human H4 cells assessed as cell viability by MTS assay. The class given is cell-based. The procedure, abridged:
(§2)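 Viability of H4 APPΔ9 cells was read by a colorimetric cell proliferation assay based on bioreduction of MTS (Owen's reagent) to formazan.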

In series [5] the target is Gamma-secretase. The experiment in a line: Modulation of gamma-secretase activity in human H4 cells expressing APP695 assessed as increase in amyloid beta38 production after 20 to 24 hrs by liquid phase electrochemiluminescence assay. In kind it is cell-based. The procedure, abridged: as §1
The target in series [6] is Gamma-secretase. Kind of series: Modulation of gamma-secretase activity in human H4 cells expressing APP695 assessed as increase in amyloid beta40 production after 20 to 24 hrs by liquid phase electrochemiluminescence assay. The class given is cell-based. The procedure, abridged:
as §1

Series [7] relates to H4. The experiment in a line: Cytotoxicity against human H4 cells assessed as cell viability at 80 uM by MTS assay. The note with it: h4, 80 µM. In kind it is cell-based. The procedure, abridged:
as §2
A general note: Tetrazolium assays rely on reduction of a dye to a coloured formazan, in cell work by metabolically active cells.

For series [8], the system named is H4. Kind of series: Cytotoxicity against human H4 cells assessed as cell viability at 20 uM by MTS assay. The note with it: h4, 20 µM. In kind it is cell-based. The procedure, abridged: as §2
For series [9], the system named is H4. The experiment in a line: Cytotoxicity against human H4 cells assessed as cell viability at 160 uM by MTS assay. The class given is cell-based. As to conditions: h4, 160 µM. The procedure, abridged:
as §2

For a further series, the system named is Mus musculus. Kind of series: Antialzheimer activity in APP Swedish mutant transgenic C57/BLg mouse assessed as change in amyloid beta42 level in brain at 10 mg/kg, po after 5 hrs. The class given is functional, organism-based. Also on record: dose 10 mg/kg.
Series [10] in a line: Ratio of AUC in brain to AUC in plasma in APP Swedish mutant transgenic C57/BLg mouse at 10 mg/kg, po after 5 hrs. The note with it: in vivo.
Series [11] is described as follows: Ratio of AUC in plasma to AUC in cerebrospinal fluid in rat. In kind it is ADME, CSF/Plasma. As to conditions: in vivo.

pEC50, pIC50: −log10 of the molar value. Calls of active or inactive are those of the source. No cut-off for these calls is given here.

Turning to `CCCCCCCCn1c2ccccc2c2cc(C=O)c(OCC(=O)OC)cc21`, the result in series [1] and in [2] was inactive. The pIC50 at Gamma-secretase [3] was 4.05. The Activity result in the series on H4 [4] is on record as “Non-toxic”.
`CCCCCCCCn1c2ccc(Cl)cc2c2ccc(C(C)C(=O)OC)cc21` (configuration not stated): the outcome in series [1] and in [2] was inactive. Further, at Gamma-secretase [3], the pEC50 was 4.82.
Regarding `CCCCCCCCn1c2ccccc2c2ccc(OCCS(=O)(=O)O)cc21`, the result in [1] and in series [2] was inactive. Also, the pIC50 on Gamma-secretase [3] is less than 4.10.
Consider `CCCCCCCCn1c2ccccc2c2ccc(OCC(=O)O)cc21`, for which the pEC50 at Gamma-secretase [5] is 4.62. In addition, on Gamma-secretase [3], the pIC50 was 4.72.
For the molecule `CCCCCCCCn1c2ccccc2c2cc(CCC(=O)O)c(OCC(=O)O)cc21`, the outcome in series [1] and in [2] was inactive. On Gamma-secretase [3], the negative-log IC50 (pIC50) was less than 4.10.
As for `CCCCCCCCn1c2ccccc2c2ccc(OC3=C(O)COC3=O)cc21`, the negative-log EC50 (pEC50) at Gamma-secretase [5] is 4.68. Besides, the pIC50 was less than 4.10 on Gamma-secretase [6] and 4.43 on Gamma-secretase [3]. Further, the Activity result in the series on H4 [4] is listed as “Non-toxic”.
`CCCCCCCCn1c2ccc(Cl)cc2c2ccc(C(C)C(=O)OCc3ccccc3)cc21` (configuration not stated): the result in series [1] and in series [2] was inactive. Moreover, at Gamma-secretase [3], the pIC50 was less than 4.10. In addition, the Activity result in the series with H4 [4] is recorded as “Non-toxic”.
`CCCCCCCCn1c2ccccc2c2ccc(OCCP(=O)(OCC)OCC)cc21`: the result in series [1] and in series [2] was inactive. In addition, the pEC50 at Gamma-secretase [3] is 4.89. Further, the Activity entry with H4 [7] is given as “Toxic”.
Regarding `CCCCCCCCn1c2ccc(Cl)cc2c2ccc(C(C)C(=O)O)cc21` (configuration not stated), the pIC50 on Gamma-secretase [5] is 4.00; on Gamma-secretase [6], less than 4.40; on Gamma-secretase [3] it was 5.16.
As to `CCCCCCCCn1c2ccccc2c2ccc(OC3=C(O)C(Cc4ccccc4)N(Cc4ccc5c(c4)OCO5)C3=O)cc21` (configuration not stated), the negative-log IC50 (pIC50) was 4.51 at Gamma-secretase [5], 4.49 on Gamma-secretase [6] and 4.62 at Gamma-secretase [3]. The Activity result in the series on H4 [7] is recorded as “Toxic”.
`CCCCCCCCn1c2ccc(Cl)cc2c2ccc(CC)cc21`: the result in series [1] and in [2] was inactive. Moreover, on Gamma-secretase [3], the pEC50 was 4.30.
Turning to `CCCCCCCCn1c2ccccc2c2ccc(O)cc21`, the result in series [1] and in series [2] was inactive. Moreover, the negative logarithm of the IC50 (pIC50) on Gamma-secretase [3] is less than 4.10.
`CCCCCCCCn1c2ccccc2c2ccc(OCCN(C)C)cc21`: the outcome in series [1] and in series [2] was inactive. Further, the pEC50 at Gamma-secretase [3] was less than 5.00. Moreover, the Activity result in the series on H4 [8] is listed as “Toxic”.
Turning to `CCCCCCCCn1c2ccccc2c2cc(CO)c(OCCO)cc21`, the result in [1] and in [2] was inactive. Besides, on Gamma-secretase [3], the pIC50 was 4.10.
For `CCCCCCCCn1c2ccccc2c2ccc(OCC(=O)OC(C)(C)C)cc21`, the outcome in series [1] and in series [2] was inactive. Besides, the pEC50 on Gamma-secretase [3] is 4.72. Also, the Activity entry with H4 [4] is given as “Non-toxic”.
`CCCCCCCCn1c2ccccc2c2ccc(OCc3nn[nH]n3)cc21`: the values for the negative-log IC50 (pIC50) at Gamma-secretase [5], at Gamma-secretase [6] and on Gamma-secretase [3] were 3.78, 3.99 and 3.95, respectively.
For the molecule `CCCCCCCCn1c2ccccc2c2ccc(OCC(N)=O)cc21`, the outcome in series [1] and in series [2] was inactive. For the same molecule, the pIC50 on Gamma-secretase [3] is 3.98. Moreover, the Activity entry in the series with H4 [9] is given as “Toxic”.
For the molecule `CCCCCCCCn1c2ccccc2c2ccc(OCC(=O)OCC)cc21`, the result in [1] and in series [2] was inactive. The negative logarithm of the IC50 (pIC50) on Gamma-secretase [3] is 4.51.
In the case of `CCCCCCCCn1c2ccccc2c2ccc(OCC#N)cc21`, the pIC50 was 4.13 at Gamma-secretase [5], 3.98 on Gamma-secretase [6] and 3.60 at Gamma-secretase [3].
For the molecule `CCCCCCCCn1c2ccccc2c2ccc(OCC(O)C(F)(F)F)cc21` (configuration not stated), the result in [1] and in [2] was inactive. Further, the pEC50 at Gamma-secretase [3] is 4.92.
In the case of `CCCCCCCCn1c2ccccc2c2ccc(OC3=C(O)CNC3=O)cc21`, the negative logarithm of the EC50 (pEC50) at Gamma-secretase [5] is 5.10. In addition, the pIC50 was 4.14 at Gamma-secretase [6] and 4.55 on Gamma-secretase [3]. Moreover, the Activity entry with H4 [4] is listed as “Non-toxic”.
Consider `CCCCCCCCn1c2ccccc2c2ccc(OC(C)(C)C(=O)O)cc21`, for which the negative-log EC50 (pEC50) at Gamma-secretase [5] was less than 4.40. Further, the negative logarithm of the IC50 (pIC50) on Gamma-secretase [6] and at Gamma-secretase [3] was less than 4.40 throughout. For the same molecule, the Activity entry with H4 [7] is “Toxic”.
As to `CCCCCCCCn1c2ccccc2c2ccc(OCC(=O)OC(C)C)cc21`, the outcome in series [1] and in [2] was inactive. Moreover, at Gamma-secretase [3], the pEC50 is 4.31.
Consider `CCCCCCCCn1c2ccc(Cl)cc2c2ccc(C(C)C(=O)OCC)cc21` (configuration not stated), for which the outcome in [1] and in [2] was inactive. The pEC50 on Gamma-secretase [3] is 4.68.
`CCCCCCCCn1c2ccccc2c2ccc(OCCNC=O)cc21`: the outcome in [1] and in [2] was inactive. Besides, the negative logarithm of the IC50 (pIC50) on Gamma-secretase [3] was less than 4.10. In addition, in the series on H4 [4], the Activity result is reported as “Non-toxic”.
Take `CCCCCCCCn1c2ccccc2c2ccc(OCCN(C(=O)C(F)(F)F)C(=O)C(F)(F)F)cc21`: the result in series [1] and in [2] was inactive. For the same molecule, the negative logarithm of the IC50 (pIC50) on Gamma-secretase [3] is less than 4.10. Also, in the series on H4 [4], the Activity result is given as “Non-toxic”.
In the case of `CCCCCCCCn1c2ccccc2c2ccc(Oc3ccccc3C(=O)O)cc21`, the pEC50 on Gamma-secretase [5] is 4.64. Moreover, the pIC50 at Gamma-secretase [6] was less than 4.10; at Gamma-secretase [3], 4.42. In the series on H4 [4], the Activity result is listed as “Non-toxic”.
As for `CCCCCCCCn1c2ccc(Cl)cc2c2ccc(C(C)CO)cc21` (configuration not stated), the result in series [1] and in series [2] was inactive. Moreover, the pEC50 at Gamma-secretase [3] is 4.68. Besides, the Activity result in the series with H4 [7] is on record as “Toxic”.
As for `CCCCCCCCn1c2ccccc2c2ccc(OCCN)cc21`, the pIC50 at Gamma-secretase [5] and on Gamma-secretase [6] was less than 4.10 in each case. Besides, the pEC50 at Gamma-secretase [3] was less than 4.10. The Activity result with H4 [4] is “Non-toxic”.
Take `CCCCCCCCn1c2ccccc2c2ccc(OCCO)cc21`: the outcome in series [1] and in series [2] was inactive. Besides, on Gamma-secretase [3], the pIC50 was less than 4.40. Besides, in the series with H4 [4], the Activity result was “Non-toxic”.
With `CCCCCCCCn1c2ccccc2c2ccc(OCC(=O)OC)cc21`, the result in series [1] and in series [2] was inactive. Also, the pIC50 at Gamma-secretase [3] is 4.57. Besides, the Activity result in the series on H4 [4] is “Non-toxic”.
With `CCCCCCCCCCn1c2ccc(Cl)cc2c2ccc(C(C)C(=O)O)cc21` (configuration not stated), in the series on Mus musculus, the result was inactive. Also, the “Ratio AUC” value in series [10] is reported as less than 0.1.
`CC(C(=O)O)c1ccc(-c2ccccc2)c(F)c1` (configuration not stated) [FLURBIPROFEN]: in series [11], the “Ratio AUC” value is given as 5.31.
As for `CCCCCCCCn1c2ccccc2c2ccc(OCCC(=O)O)cc21`, the pEC50 at Gamma-secretase [5] was less than 4.10. In addition, the pIC50 on Gamma-secretase [6] and at Gamma-secretase [3] was less than 4.10 throughout. In addition, the Activity result in the series on H4 [4] was “Non-toxic”.
Consider `CCCCCCCCn1c2ccc(Cl)cc2c2ccc(C(C)C(=O)NS(C)(=O)=O)cc21` (configuration not stated), for which the outcome in series [1] and in series [2] was inactive. Besides, the pEC50 on Gamma-secretase [3] was 4.49.
`CCCCCCCCn1c2ccccc2c2ccc(OCC(=O)OCC(C)C)cc21`: the result in series [1] and in series [2] was inactive. For the same molecule, the pIC50 at Gamma-secretase [3] was less than 4.10. In the series on H4 [4], the Activity entry was “Non-toxic”.
On to `CCCCCCCCn1c2ccccc2c2cc(C=O)c(OCC(=O)O)cc21`, for which the result in series [1] and in series [2] was inactive. Further, the pIC50 on Gamma-secretase [3] is 4.49. For the same molecule, the Activity result in the series with H4 [7] is “Toxic”.

Values taken from ChEMBL document CHEMBL1811865, “NSAID-derived γ-secretase modulation requires an acidic moiety on the carbazole scaffold” (Bioorg Med Chem, 2011).
